Key:
[1] = Inhibition of bacterial VIM-1 (unknown origin) expressed in Escherichia coli EXPRESS BL21(DE3) assessed as inhibition constant by measuring rate of substrate hydrolysis by UV-visible spectrophotometry; set-up: species or system Bacteria
Outline: (§1)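 Reporter-substrate assay with purified MBL (1–70 nM final) in 50 mM HEPES pH 7.5 at 30 °C. […] Inhibitor 0.5–1000 μM final. Ki derived from the v0/vi vs [I] slope assuming competitive inhibition, or from a Dixon plot. Ki given when inhibition >70%, otherwise % inhibition at 100 μM. Triplicate.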

[2] = Inhibition of bacterial VIM-4 (unknown origin) expressed in Escherichia coli EXPRESS BL21(DE3) assessed as inhibition constant by measuring rate of substrate hydrolysis by UV-visible spectrophotometry; set-up: species or system Bacteria; outline: as §1
[3] = Stability in mouse plasma assessed as half life at 37 degC; type: ADME, cell-free
[4] = Metabolic stability in CD-1 mouse microsomes assessed as intrinsic clearance at 37 degC by LC-MS/MS analysis; type: ADME, Microsome; details: for Stability: mouse; for microsomal CLint: CD-1, mouse
Outline: (§2)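 Mouse liver microsomes, mixed gender, at 37 °C for 40 min; propranolol control. Reports t1/2, intrinsic clearance and % intact compound remaining at 40 min.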

[5] = biological target: T1, Endoplasmic reticulum aminopeptidase 1 (Mus musculus) (UniProt Q9EQH2); test: Inhibition of recombinant mouse ERAAP using fluorogenic substrate H-Leu-AMC at 100 uM relative to control
T1 sequence (whole entry): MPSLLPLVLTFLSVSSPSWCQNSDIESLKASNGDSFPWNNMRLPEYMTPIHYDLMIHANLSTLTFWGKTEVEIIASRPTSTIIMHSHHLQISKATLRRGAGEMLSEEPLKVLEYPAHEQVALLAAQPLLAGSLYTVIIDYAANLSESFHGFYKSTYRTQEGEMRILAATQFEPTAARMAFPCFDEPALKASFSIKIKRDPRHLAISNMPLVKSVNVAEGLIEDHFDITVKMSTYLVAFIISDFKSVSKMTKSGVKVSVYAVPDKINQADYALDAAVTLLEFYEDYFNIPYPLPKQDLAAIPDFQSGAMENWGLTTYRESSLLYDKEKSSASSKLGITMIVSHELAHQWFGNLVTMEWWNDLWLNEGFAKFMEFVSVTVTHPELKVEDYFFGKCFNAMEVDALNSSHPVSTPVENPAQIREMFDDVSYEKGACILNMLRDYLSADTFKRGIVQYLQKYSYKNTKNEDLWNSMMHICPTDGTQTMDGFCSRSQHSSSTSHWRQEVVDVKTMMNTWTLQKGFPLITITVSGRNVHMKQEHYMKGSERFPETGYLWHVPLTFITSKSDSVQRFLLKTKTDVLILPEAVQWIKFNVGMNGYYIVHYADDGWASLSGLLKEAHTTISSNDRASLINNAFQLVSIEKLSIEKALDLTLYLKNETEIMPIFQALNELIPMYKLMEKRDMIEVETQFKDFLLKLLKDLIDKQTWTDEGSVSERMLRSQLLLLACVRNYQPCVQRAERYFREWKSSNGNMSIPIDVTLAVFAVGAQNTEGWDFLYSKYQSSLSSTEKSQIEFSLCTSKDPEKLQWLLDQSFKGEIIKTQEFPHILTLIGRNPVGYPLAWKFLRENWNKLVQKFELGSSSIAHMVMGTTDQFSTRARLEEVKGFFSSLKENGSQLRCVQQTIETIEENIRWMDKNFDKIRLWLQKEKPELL
Outline: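 Mouse ERAAP, H-Leu-AMC substrate; undisclosed in-house control inhibitor. Percent inhibition at 100 μM, one experiment in duplicate.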

[6] = biological target: T2, Protein deacetylase HDAC6 (Homo sapiens) (UniProt Q9UBN7); test: Inhibition of recombinant human His-tagged HDAC6 expressed in baculovirus expression system using fluorogenic peptide substrate measured after 45 mins at 100 uM relative to control
T2 sequence (whole entry): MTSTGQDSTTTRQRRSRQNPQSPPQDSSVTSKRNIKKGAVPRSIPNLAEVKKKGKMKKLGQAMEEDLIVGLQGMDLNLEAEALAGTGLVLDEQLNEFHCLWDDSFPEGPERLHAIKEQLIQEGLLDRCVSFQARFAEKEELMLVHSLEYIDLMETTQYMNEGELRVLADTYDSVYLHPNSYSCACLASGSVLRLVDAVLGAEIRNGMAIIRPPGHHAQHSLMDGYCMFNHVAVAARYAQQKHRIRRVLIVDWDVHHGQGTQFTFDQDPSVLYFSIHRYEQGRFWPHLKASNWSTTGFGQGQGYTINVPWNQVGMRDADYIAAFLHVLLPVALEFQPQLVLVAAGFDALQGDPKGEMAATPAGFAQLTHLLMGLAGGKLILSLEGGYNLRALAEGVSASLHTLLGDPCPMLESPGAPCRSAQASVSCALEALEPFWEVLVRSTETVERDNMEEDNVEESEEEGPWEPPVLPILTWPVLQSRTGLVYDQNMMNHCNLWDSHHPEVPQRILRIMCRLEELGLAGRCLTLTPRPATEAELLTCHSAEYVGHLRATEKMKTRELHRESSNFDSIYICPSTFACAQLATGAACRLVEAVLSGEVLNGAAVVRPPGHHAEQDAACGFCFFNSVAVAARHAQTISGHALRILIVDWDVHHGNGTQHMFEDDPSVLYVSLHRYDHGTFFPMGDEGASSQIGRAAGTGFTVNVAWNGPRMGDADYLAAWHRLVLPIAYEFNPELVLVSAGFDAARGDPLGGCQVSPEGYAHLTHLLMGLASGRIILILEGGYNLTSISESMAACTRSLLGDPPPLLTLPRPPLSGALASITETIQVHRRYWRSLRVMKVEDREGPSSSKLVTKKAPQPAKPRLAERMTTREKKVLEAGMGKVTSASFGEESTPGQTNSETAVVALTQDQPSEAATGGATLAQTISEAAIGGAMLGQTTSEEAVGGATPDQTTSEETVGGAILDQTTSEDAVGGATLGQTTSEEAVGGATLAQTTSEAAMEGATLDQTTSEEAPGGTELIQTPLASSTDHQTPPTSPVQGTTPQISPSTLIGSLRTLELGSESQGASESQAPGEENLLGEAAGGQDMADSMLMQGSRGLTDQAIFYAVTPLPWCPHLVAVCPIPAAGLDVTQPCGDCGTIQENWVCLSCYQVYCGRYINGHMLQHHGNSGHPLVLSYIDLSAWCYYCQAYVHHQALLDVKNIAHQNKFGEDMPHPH
Outline: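 Human HDAC6 fluorimetric kit with Fluor de Lys substrate; panobinostat as control inhibitor. Percent inhibition at 100 μM, one experiment in duplicate.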

[7] = test system: Escherichia coli; test: Antimicrobial activity against blaNDM-1-producing multidrug-resistant Escherichia coli SI-004 clinical isolate assessed as meropenem MIC at 32 ug/ml by broth microdilution method (reference value: 64 ug/ml)
[8] = Metabolic stability in CD-1 mouse microsomes assessed as compound remaining after 40 mins LC-MS/MS analysis; type: ADME, Microsome; details: read-out: Activity; outline: as §2

Work on `O=C(O)[C@H](CCCn1c(-c2ccc3ccccc3c2)n[nH]c1=S)N(Cc1c[nH]cn1)Cc1c[nH]cn1` yielded a Ki [1] of 520 nM, a Ki [2] of 340 nM and a half-life [3] of over 6 h. For the same molecule, the Stability [4] was “Stable”, the inhibition [5] was 63% and the inhibition [6] was under 100%. For the same molecule, the MIC [7] was 0.06 µg/mL.
In the case of `O=C(O)[C@H](CCn1c(-c2ccccc2)n[nH]c1=S)N(Cc1c[nH]cn1)Cc1c[nH]cn1`, the Ki [1] is reported as 390 nM, the Ki [2] is reported as 230 nM and the half-life [3] is reported as over 6 h. It also gave a microsomal CLint [4] of 10.6 µL/min/mg, a remaining at 40 min [8] of 91.2% and an inhibition [5] of 51%. It also gave an inhibition [6] of under 100% and an MIC [7] of 0.06 µg/mL.
`O=C(O)[C@H](CCCn1c(-c2ccccc2)n[nH]c1=S)N(Cc1ccccn1)Cc1ccccn1` gave a Ki [1] of 1700 nM, a Ki [2] of 760 nM and a half-life [3] of over 6 h. For the same molecule, the microsomal CLint [4] was 16.5 µL/min/mg, the remaining at 40 min [8] was 80.5% and the inhibition [5] was 13%. It also gave an inhibition [6] of under 100% and an MIC [7] of 0.06 µg/mL.
In the case of `O=C(O)[C@H](CCCn1c(-c2ccccc2)n[nH]c1=S)N(Cc1c[nH]cn1)Cc1c[nH]cn1`, the Ki [1] is reported as 150 nM, the Ki [2] is reported as 200 nM and the half-life [3] is reported as over 6 h. The Stability [4] was “Stable”, the inhibition [5] was 51% and the inhibition [6] was under 100%. It also gave an MIC [7] of 0.06 µg/mL.
In the case of `Cc1[nH]cnc1CN(Cc1c[nH]cn1)[C@@H](CCCn1c(-c2ccccc2)n[nH]c1=S)C(=O)O`, the Ki [1] is reported as 380 nM, the Ki [2] is reported as 420 nM and the half-life [3] is reported as over 6 h. It also gave a microsomal CLint [4] of 5.5 µL/min/mg, a remaining at 40 min [8] of 98.1% and an inhibition [5] of 42%. The inhibition [6] was under 100% and the MIC [7] was 0.06 µg/mL.

Reference: ChEMBL document CHEMBL5236609, “Optimization of 1,2,4-Triazole-3-thiones toward Broad-Spectrum Metallo-β-lactamase Inhibitors Showing Potent Synergistic Activity on VIM- and NDM-1-Producing Clinical Isolates” (J Med Chem, 2022)
